Structures are written as SMILES. Values after ≈ are worked out from the molar mass of the structure shown. Active and inactive are the calls of the source. No cut-off for these calls is given here.

For the first assay, the system named is Streptococcus agalactiae. Kind of assay: Antimicrobial activity against Streptococcus agalactiae after 24 hrs by two-fold dilution method. Format: functional. Summed up: (§1)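 Two-fold serial dilution assay reporting MIC in μg/mL, run alongside Staphylococcus aureus, Escherichia coli, Bacillus subtilis and Streptococcus agalactiae. Tobramycin served as positive control.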
The term MIC denotes the lowest concentration found to suppress growth. A high value points to weaker potency. Molecule `CC(=O)O[C@@H]1C(=O)[C@@]2(C)[C@@H](CC[C@H]3C4=C(CCC=C(C)C)C(=O)O[C@H]4C[C@@]32C)[C@@]2(C)CCC(=O)[C@@H](C)[C@H]12` registered an MIC above 128 µg/mL.

With `CC(=O)O[C@@H]1C(=O)[C@@]2(C)[C@@H](CC[C@H]3C4=C(CCC=C(C)C)C(=O)O[C@H]4C[C@@]32C)[C@@]2(C)C=CC(=O)[C@@H](C)[C@H]12`, the MIC is above 128 µg/mL.

As to `CCC(=O)O[C@@H]1C(=O)[C@@]2(C)[C@@H](CC[C@H]3C4=C(CCC=C(C)C)C(=O)O[C@H]4C[C@@]32C)[C@@]2(C)C=CC(=O)[C@@H](C)[C@H]12`, the MIC was above 128 µg/mL.

The molecule `CC(C)=CCCC1=C2[C@H](C[C@@]3(C)[C@H]2CC[C@H]2[C@@]4(C)C=CC(=O)[C@@H](C)[C@@H]4[C@H](O)C(=O)[C@@]23C)OC1=O` yielded a minimum inhibitory concentration (MIC) above 128 µg/mL.

`CC(C)=CCCC1=C2[C@H](C[C@@]3(C)[C@H]2CC[C@H]2[C@@]4(C)CCC(=O)[C@@H](C)[C@@H]4[C@H](O)C(=O)[C@@]23C)OC1=O` returned a minimal inhibitory concentration (MIC) above 128 µg/mL.

On to `CCC(=O)O[C@@H]1C(=O)[C@@]2(C)[C@@H](CC[C@H]3/C(=C(\CCC=C(C)C)C(=O)O)[C@@H](OC(C)=O)C[C@@]32C)[C@@]2(C)C=CC(=O)[C@@H](C)[C@H]12`, for which the minimal inhibitory concentration (MIC) stood at 2 µg/mL (≈ 3.43 µM).

`CC(=O)O[C@H]1C[C@@]2(C)[C@@H](CC[C@H]3[C@@]4(C)C=CC(=O)[C@@H](C)[C@@H]4[C@H](OC(C)=O)C(=O)[C@@]32C)/C1=C(\CCC=C(C)C)C(=O)O` [HELVOLIC ACID] showed an MIC of 8 µg/mL (≈ 14.1 µM).

The molecule `CC(=O)O[C@H]1C[C@@]2(C)[C@@H](CC[C@H]3[C@@]4(C)C=CC(=O)[C@@H](C)[C@@H]4[C@H](OC(C)=O)C(=O)[C@@]32C)/C1=C1\CC[C@@H](C(C)(C)O)OC1=O` registered an MIC of 64 µg/mL (≈ 109 µM).

On to `NC[C@H]1O[C@H](O[C@H]2[C@H](O)[C@@H](O[C@H]3O[C@H](CO)[C@@H](O)[C@H](N)[C@H]3O)[C@H](N)C[C@@H]2N)[C@H](N)C[C@@H]1O` [TOBRAMYCIN], for which the MIC is 32 µg/mL (≈ 68.4 µM).

Turning to `CC(=O)O[C@H]1C[C@@]2(C)[C@@H](CC[C@H]3[C@@]4(C)C=CC(=O)[C@@H](C)[C@@H]4[C@H](OC(C)=O)C(=O)[C@@]32C)/C1=C1\CC[C@H](C(C)(C)O)OC1=O`, the MIC is above 128 µg/mL.

Turning to `CCC(=O)O[C@H]1C[C@@]2(C)[C@@H](CC[C@H]3[C@@]4(C)C=CC(=O)[C@@H](C)[C@@H]4[C@H](OC(C)=O)C(=O)[C@@]32C)/C1=C(\CCC=C(C)C)C(=O)O`, the MIC amounted to 16 µg/mL (≈ 27.5 µM).

Another assay deals with Staphylococcus aureus. Kind of assay: Antimicrobial activity against Staphylococcus aureus after 24 hrs by two-fold dilution method. It is filed as functional. The essentials: as §1
`CC(=O)O[C@@H]1C(=O)[C@@]2(C)[C@@H](CC[C@H]3C4=C(CCC=C(C)C)C(=O)O[C@H]4C[C@@]32C)[C@@]2(C)CCC(=O)[C@@H](C)[C@H]12`: the MIC was above 128 µg/mL.

Take `CC(=O)O[C@@H]1C(=O)[C@@]2(C)[C@@H](CC[C@H]3C4=C(CCC=C(C)C)C(=O)O[C@H]4C[C@@]32C)[C@@]2(C)C=CC(=O)[C@@H](C)[C@H]12`: the MIC was above 128 µg/mL.

Molecule `CCC(=O)O[C@@H]1C(=O)[C@@]2(C)[C@@H](CC[C@H]3C4=C(CCC=C(C)C)C(=O)O[C@H]4C[C@@]32C)[C@@]2(C)C=CC(=O)[C@@H](C)[C@H]12` came in with an MIC above 128 µg/mL.

Turning to `CC(C)=CCCC1=C2[C@H](C[C@@]3(C)[C@H]2CC[C@H]2[C@@]4(C)C=CC(=O)[C@@H](C)[C@@H]4[C@H](O)C(=O)[C@@]23C)OC1=O`, the MIC is above 128 µg/mL.

Molecule `CC(C)=CCCC1=C2[C@H](C[C@@]3(C)[C@H]2CC[C@H]2[C@@]4(C)CCC(=O)[C@@H](C)[C@@H]4[C@H](O)C(=O)[C@@]23C)OC1=O` returned an MIC above 128 µg/mL.

Regarding `CCC(=O)O[C@@H]1C(=O)[C@@]2(C)[C@@H](CC[C@H]3/C(=C(\CCC=C(C)C)C(=O)O)[C@@H](OC(C)=O)C[C@@]32C)[C@@]2(C)C=CC(=O)[C@@H](C)[C@H]12`, 8 µg/mL (≈ 13.7 µM) was the least that counted as inhibitory (MIC).

As to `CC(=O)O[C@H]1C[C@@]2(C)[C@@H](CC[C@H]3[C@@]4(C)C=CC(=O)[C@@H](C)[C@@H]4[C@H](OC(C)=O)C(=O)[C@@]32C)/C1=C(\CCC=C(C)C)C(=O)O` [HELVOLIC ACID], the minimal inhibitory concentration (MIC) worked out at 16 µg/mL (≈ 28.1 µM).

Take `CC(=O)O[C@H]1C[C@@]2(C)[C@@H](CC[C@H]3[C@@]4(C)C=CC(=O)[C@@H](C)[C@@H]4[C@H](OC(C)=O)C(=O)[C@@]32C)/C1=C1\CC[C@@H](C(C)(C)O)OC1=O`: the MIC was above 128 µg/mL.

`NC[C@H]1O[C@H](O[C@H]2[C@H](O)[C@@H](O[C@H]3O[C@H](CO)[C@@H](O)[C@H](N)[C@H]3O)[C@H](N)C[C@@H]2N)[C@H](N)C[C@@H]1O` [TOBRAMYCIN] displayed an MIC of 1 µg/mL (≈ 2.14 µM).

The molecule `CC(=O)O[C@H]1C[C@@]2(C)[C@@H](CC[C@H]3[C@@]4(C)C=CC(=O)[C@@H](C)[C@@H]4[C@H](OC(C)=O)C(=O)[C@@]32C)/C1=C1\CC[C@H](C(C)(C)O)OC1=O` returned an MIC above 128 µg/mL.

`CCC(=O)O[C@H]1C[C@@]2(C)[C@@H](CC[C@H]3[C@@]4(C)C=CC(=O)[C@@H](C)[C@@H]4[C@H](OC(C)=O)C(=O)[C@@]32C)/C1=C(\CCC=C(C)C)C(=O)O` returned a minimum inhibitory concentration (MIC) of 16 µg/mL (≈ 27.5 µM).

The subject of a further assay is Escherichia coli. Kind of assay: Antimicrobial activity against Escherichia coli at 128 ug/ml after 24 hrs by two-fold dilution method. It is filed as functional, organism-based.
Take `CC(=O)O[C@@H]1C(=O)[C@@]2(C)[C@@H](CC[C@H]3C4=C(CCC=C(C)C)C(=O)O[C@H]4C[C@@]32C)[C@@]2(C)CCC(=O)[C@@H](C)[C@H]12`: the outcome was inactive.

On to `CC(=O)O[C@@H]1C(=O)[C@@]2(C)[C@@H](CC[C@H]3C4=C(CCC=C(C)C)C(=O)O[C@H]4C[C@@]32C)[C@@]2(C)C=CC(=O)[C@@H](C)[C@H]12`, for which the outcome was inactive.

As to `CCC(=O)O[C@@H]1C(=O)[C@@]2(C)[C@@H](CC[C@H]3C4=C(CCC=C(C)C)C(=O)O[C@H]4C[C@@]32C)[C@@]2(C)C=CC(=O)[C@@H](C)[C@H]12`, the outcome was inactive.

`CC(C)=CCCC1=C2[C@H](C[C@@]3(C)[C@H]2CC[C@H]2[C@@]4(C)C=CC(=O)[C@@H](C)[C@@H]4[C@H](O)C(=O)[C@@]23C)OC1=O`: the outcome was inactive.

Take `CC(C)=CCCC1=C2[C@H](C[C@@]3(C)[C@H]2CC[C@H]2[C@@]4(C)CCC(=O)[C@@H](C)[C@@H]4[C@H](O)C(=O)[C@@]23C)OC1=O`: the result was inactive.

As for `CCC(=O)O[C@@H]1C(=O)[C@@]2(C)[C@@H](CC[C@H]3/C(=C(\CCC=C(C)C)C(=O)O)[C@@H](OC(C)=O)C[C@@]32C)[C@@]2(C)C=CC(=O)[C@@H](C)[C@H]12`, the result was inactive.

Consider `CC(=O)O[C@H]1C[C@@]2(C)[C@@H](CC[C@H]3[C@@]4(C)C=CC(=O)[C@@H](C)[C@@H]4[C@H](OC(C)=O)C(=O)[C@@]32C)/C1=C(\CCC=C(C)C)C(=O)O` [HELVOLIC ACID], for which the result was inactive.

Regarding `CC(=O)O[C@H]1C[C@@]2(C)[C@@H](CC[C@H]3[C@@]4(C)C=CC(=O)[C@@H](C)[C@@H]4[C@H](OC(C)=O)C(=O)[C@@]32C)/C1=C1\CC[C@@H](C(C)(C)O)OC1=O`, the outcome was inactive.

For `CC(=O)O[C@H]1C[C@@]2(C)[C@@H](CC[C@H]3[C@@]4(C)C=CC(=O)[C@@H](C)[C@@H]4[C@H](OC(C)=O)C(=O)[C@@]32C)/C1=C1\CC[C@H](C(C)(C)O)OC1=O`, the result was inactive.

Regarding `CCC(=O)O[C@H]1C[C@@]2(C)[C@@H](CC[C@H]3[C@@]4(C)C=CC(=O)[C@@H](C)[C@@H]4[C@H](OC(C)=O)C(=O)[C@@]32C)/C1=C(\CCC=C(C)C)C(=O)O`, the result was inactive.

The subject of a further assay is Bacillus subtilis. Kind of assay: Antimicrobial activity against Bacillus subtilis at 128 ug/ml after 24 hrs by two-fold dilution method. It is filed as functional, organism-based.
Take `CC(=O)O[C@@H]1C(=O)[C@@]2(C)[C@@H](CC[C@H]3C4=C(CCC=C(C)C)C(=O)O[C@H]4C[C@@]32C)[C@@]2(C)CCC(=O)[C@@H](C)[C@H]12`: the outcome was inactive.

With `CC(=O)O[C@@H]1C(=O)[C@@]2(C)[C@@H](CC[C@H]3C4=C(CCC=C(C)C)C(=O)O[C@H]4C[C@@]32C)[C@@]2(C)C=CC(=O)[C@@H](C)[C@H]12`, the result was inactive.

As to `CCC(=O)O[C@@H]1C(=O)[C@@]2(C)[C@@H](CC[C@H]3C4=C(CCC=C(C)C)C(=O)O[C@H]4C[C@@]32C)[C@@]2(C)C=CC(=O)[C@@H](C)[C@H]12`, the result was inactive.

For the molecule `CC(C)=CCCC1=C2[C@H](C[C@@]3(C)[C@H]2CC[C@H]2[C@@]4(C)C=CC(=O)[C@@H](C)[C@@H]4[C@H](O)C(=O)[C@@]23C)OC1=O`, the outcome was inactive.

Consider `CC(C)=CCCC1=C2[C@H](C[C@@]3(C)[C@H]2CC[C@H]2[C@@]4(C)CCC(=O)[C@@H](C)[C@@H]4[C@H](O)C(=O)[C@@]23C)OC1=O`, for which the outcome was inactive.

`CCC(=O)O[C@@H]1C(=O)[C@@]2(C)[C@@H](CC[C@H]3/C(=C(\CCC=C(C)C)C(=O)O)[C@@H](OC(C)=O)C[C@@]32C)[C@@]2(C)C=CC(=O)[C@@H](C)[C@H]12`: the result was inactive.

For `CC(=O)O[C@H]1C[C@@]2(C)[C@@H](CC[C@H]3[C@@]4(C)C=CC(=O)[C@@H](C)[C@@H]4[C@H](OC(C)=O)C(=O)[C@@]32C)/C1=C(\CCC=C(C)C)C(=O)O` [HELVOLIC ACID], the outcome was inactive.

As to `CC(=O)O[C@H]1C[C@@]2(C)[C@@H](CC[C@H]3[C@@]4(C)C=CC(=O)[C@@H](C)[C@@H]4[C@H](OC(C)=O)C(=O)[C@@]32C)/C1=C1\CC[C@@H](C(C)(C)O)OC1=O`, the outcome was inactive.

Regarding `CC(=O)O[C@H]1C[C@@]2(C)[C@@H](CC[C@H]3[C@@]4(C)C=CC(=O)[C@@H](C)[C@@H]4[C@H](OC(C)=O)C(=O)[C@@]32C)/C1=C1\CC[C@H](C(C)(C)O)OC1=O`, the result was inactive.

Turning to `CCC(=O)O[C@H]1C[C@@]2(C)[C@@H](CC[C@H]3[C@@]4(C)C=CC(=O)[C@@H](C)[C@@H]4[C@H](OC(C)=O)C(=O)[C@@]32C)/C1=C(\CCC=C(C)C)C(=O)O`, the result was inactive.

For the origin of these results see ChEMBL document CHEMBL4196135, “Helvolic Acid Derivatives with Antibacterial Activities against Streptococcus agalactiae from the Marine-Derived Fungus Aspergillus fumigatus HNMF0047” (2018).
